Columns and labels:
[1] = substrate: CC(C)=CCC/C(C)=C/Cc1c(O)cc(O)cc1-c1cc2ccc(O)cc2o1; assay: (§1) Activity at human recombinant PTP1B
Summary of the method: (§2)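 Recombinant human PTP1B (0.1 μg) incubated with 2 mM p-NPP in 50 mM citrate pH 6.0, 0.1 M NaCl, 1 mM EDTA, 1 mM DTT, with or without inhibitor. Incubation 37 °C for 30 min, stopped with 10 M NaOH. p-Nitrophenol read by absorbance at 405 nm, corrected for nonenzymatic p-NPP hydrolysis without enzyme. Values are mean ± SD of triplicates.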

[2] = substrate: CC(C)=CCC/C(C)=C/Cc1c(O)ccc2cc(-c3cc(O)cc(O)c3CC=C(C)C)oc12; assay: as §1; summary of the method: as §2
[3] = substrate: CC(C)=CCC/C(C)=C\CC/C(C)=C\Cc1c(O)cc(O)cc1-c1cc2ccc(O)cc2o1; assay: as §1; summary of the method: as §2
[4] = substrate: CC(C)=CCc1c(O)cc(C(=O)[C@H]2[C@@H](c3c(O)ccc(C(=O)/C=C/c4ccc(O)cc4)c3O)C=C(C)C[C@@H]2c2ccc(O)cc2)cc1O; assay: as §1; summary of the method: as §2
[5] = substrate: CC(C)=CCc1c(O)cc(C(=O)[C@H]2[C@@H](c3c(O)ccc(C(=O)/C=C/c4ccc(O)cc4)c3O)C=C(C)C[C@@H]2c2ccc(O)cc2O)cc1O; assay: as §1; summary of the method: as §2
[6] = substrate: CC(C)=CCc1c(O)cc(C(=O)[C@H]2[C@@H](c3c(O)ccc(C(=O)/C=C/c4ccc(O)cc4O)c3O)C=C(C)C[C@@H]2c2ccc(O)cc2O)cc1O; assay: as §1; summary of the method: as §2

B1: Tyrosine-protein phosphatase non-receptor type 1 (Homo sapiens), P18031 (protein)
chain: MEMEKEFEQIDKSGSWAAIYQDIRHEASDFPCRVAKLPKNKNRNRYRDVSPFDHSRIKLHQEDNDYINASLIKMEEAQRSYILTQGPLPNTCGHFWEMVWEQKSRGVVMLNRVMEKGSLKCAQYWPQKEEKEMIFEDTNLKLTLISEDIKSYYTVRQLELENLTTQETREILHFHYTTWPDFGVPESPASFLNFLFKVRESGSLSPEHGPVVVHCSAGIGRSGTFCLADTCLLLMDKRKDPSSVDIKKVLLEMRKFRMGLIQTADQLRFSYLAVIEGAKFIMGDSSVQDQWKELSHEDLEPPPEHIPPPPRPPKRILEPHNGKCREFFPNHQWVKEETQEDKDCPIKEEKGSPLNAAPYGIESMSQDTEVRSRVVGGSLRGAQAASPAKGEPSLPEKDEDHALSYWKPFLVNMCVATVLTAGAYLCYRFLFNSNT
- Km [1]: 1250 µM
- Vmax [1]: 6.58 µM/min
- Km [2]: 2080 µM
- Vmax [2]: 5.78 µM/min
- Km [3]: 3.17 mM
- Vmax [3]: 5.49 µM/min
- Km [4]: 1190 µM
- Vmax [4]: 6.71 µM/min
- Km [5]: 1640 µM
- Vmax [5]: 5.95 µM/min
- Km [6]: 2810 µM
- Vmax [6]: 5.41 µM/min
